Bioassay records from PubChem.
HSF-1 act = increases HSF-1 driven luciferase reporter signal | 300,000 compounds, 1.7% hits | NIH3T3-HGL HSF-1 luciferase reporter, MG132, 8 h; 100% = twice DMSO control signal | activation, % at 9 µM;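 active = mean replicate activation of at least 50% with a set share of replicates each reaching 50%; inconclusive = only one of those two conditions met; inactive = mean below 50% and too few replicates reaching it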;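 note: 0% = median of the neutral control wells and 100% = twice that signal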
Calb FLC = affects C. albicans growth with fluconazole. 300,000 compounds, 0.57% hits. growth inhibition, % (concentration not given with the values). C. albicans CaCi-2 + fluconazole, Alamar Blue growth, 48 h;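 active = growth inhibition above about 58% in most replicates, limit read from the data, passing the limit was not always enough; inconclusive = exactly half the replicates above a set limit; inactive = most replicates below a set limit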;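 note: all wells also contain fluconazole at 8 µg/ml as a sub-toxic cotreatment; 0% = median of DMSO wells and 100% = median of geldanamycin control wells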
HIF activator = HIF pathway transcriptional activation; U2OS HRE-luciferase reporter, luminescence; normalized: DMSO 0%, desferrioxamine 100%; activation, % at 7.5 µM (by protocol); 300,000 compounds, 0.32% hits;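 active = mean activation of at least 10% of the iron chelator positive control signal, with at least half of replicates also reaching 10%; inconclusive = mean and replicate majority disagree about reaching 10%; inactive = mean and most replicates under 10%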
HSF1 inhib = HSF1 inhibition; NIH3T3-HGL HSE-luciferase, MG132-induced, luminescence 8 h; stronger effect = lower value; AID 2098; 300,000 compounds, 0.77% hits; activity change, negative = inhibition, % at 7.5 µM (by protocol);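 active = more than half of replicate wells show activity change below -50%, luminescence cut by over half; inconclusive = some wells, but at most half, below -50%; inactive = no replicate well below -50%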;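 note: luciferase reports HSF-1 transcriptional activity via heat shock element; 0% = median of DMSO wells and -100% = zero luminescence signal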
T cruzi repl = T. cruzi replication inhibition. inhibition, % (no concentration beside the values). 300,000 compounds, 1.4% hits. T. cruzi beta-gal in NIH3T3, luminescence, 90 h;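 active = mean inhibition across valid replicates above about 55%, limit read from the data; inconclusive = mean below that limit but half or more replicates reach it; inactive = mean below it, under half of replicates reach it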;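 note: signal also drops with host cell toxicity which is not excluded here; 0% = plate median of DMSO wells and 100% = zero luminescence signal; higher percent means less beta-gal luminescence so fewer parasites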
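Test system: β-gal T. cruzi (Tulahuen C4) inside NIH/3T3 cells / Quantity: 5,000 cells/well / Measured by: luminescence from GalScreen with 0.05% NP40, read after 60 min / Medium: DMEM plus 2% FBS / Measure: parasite load inhibition, % / Reagent: Tulahuen C4 trypomastigotes, 5000/well / Schedule: co-culture of at least 90 h after 3 h attachment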
Starred values were filed as active, the others as inactive; ? = inconclusive; · = not tested or not shown. Rows were chosen to be rich in hits. Some 4.4% of all compounds tested hit in one or more screens of this group.

SMILES | HSF-1 act | Calb FLC | HIF activator | HSF1 inhib | T cruzi repl
CCCCCCCCC/C(=N\O)c1ccccn1 | 36 | ? | 4 | 32 | 63*
CCOCCOC(=O)c1ccc(-n2cncn2)nc1 | -89 | 0 | 0 | -86* | -1
C/C(N)=C(/C#N)C(=O)CSc1nnc(-c2ccc(OC(F)F)cc2)o1 | 78* | 9 | 2 | 46 | -2
O=C(CCl)N(C/C=C/c1ccccc1)c1ccc2c(c1)OCCO2 | -79 | -24 | 3 | -77* | 93*
Cc1occc1C(=O)N/N=C/c1cccc2ccccc12 | 63* | 2 | 3 | 27 | 2
Cc1cc(Cl)ccc1OCC(=O)N1CCCCC1 | 15 | -3 | 2 | 12 | -1
CC(=O)Nc1ccc(NC(=O)c2cc([N+](=O)[O-])cc([N+](=O)[O-])c2)cc1 | -4 | 3 | -1 | -3 | 55*
Cc1cccc(NC(=O)CSc2nc(N)cc(N)n2)c1 | -7 | -1 | 1 | 12 | 5
CN(c1ccccc1)S(=O)(=O)c1ccc(Cl)c(C(=O)Nc2ccc(-c3nc4ccccc4[nH]3)cc2)c1 | 27 | ? | -1 | 29 | 57*
CC(=O)N(Cc1ccc(F)cc1)C1=C(NCc2ccccc2)C(=O)c2ccccc2C1=O | 43 | 89* | 1 | 29 | 67*
O=C(Nc1ccc(S(=O)(=O)NCC2CCCO2)cc1)c1ccccc1 (stereo not given) | -72 | 14 | 0 | -65* | -19
COC(=O)c1cnc(N2CCCN(S(=O)(=O)c3ccc(C(F)(F)F)cc3)CC2)nc1C(F)(F)F | 53* | 4 | -1 | 15 | 55*
Cc1cccc(S(=O)(=O)Nc2nc3ccccc3nc2NCc2ccc3c(c2)OCO3)c1 | 5 | 0 | 0 | 3 | 8
CC1CCCCC1NC(=O)CCNS(=O)(=O)c1ccc2c(c1)CCC(=O)N2 (stereo not given) | 16 | 4 | 0 | 3 | -9
CS(=O)(=O)Oc1ccc2c(c1)O/C(=C\C=C\c1ccccc1)C2=O | 109* | 34 | 2 | 56 | 17
CS(=O)(=O)N1N=C(c2ccc(Br)cc2)CC1c1ccc2c(c1)OCO2 (stereo not given) | 77* | -2 | 4 | 42 | 3
Cc1cccc(OCC(=O)Nc2cc(S(=O)(=O)N3CCOCC3)ccc2N2CCCC2)c1C | 9 | -2 | -1 | 20 | 27
Cc1ccc2nc(NC3=NC(CC(=O)O)C(=O)N3)nc(C)c2c1 (stereo not given) | -4 | -11 | 0 | 10 | -6
Cc1ccc(NC(=O)COC(=O)c2ccc([N+](=O)[O-])o2)cc1S(=O)(=O)N1CCCCCC1 | -1 | -16 | -2 | 3 | 2
Cc1ccccc1NC(=O)C(=Cc1ccc(C(=O)O)cc1)C(=O)Nc1ccccc1C | 146* | 4 | -2 | 85 | -49
COc1ccc(OCc2cc(C(=O)N(C)CC3CCCCO3)no2)c(Cl)c1 (stereo not given) | 36 | -8 | 2 | 11 | 2
COc1cc(OC)cc(C(=O)N2CCC3(CC2)NCCc2[nH]cnc23)c1 | 3 | -1 | 0 | 3 | -1
S=c1[nH]c(-c2ccccc2)cn1/N=C/c1ccccc1Br | 64* | -25 | 4 | 20 | 19
Cn1c2c(c(=O)n3ncnc13)CCCC2 | -6 | -8 | 0 | -4 | -8
N/C(=N\OC(=O)C1CCCCC1)c1ccc(Cl)cc1 | 85* | 0 | 2 | 39 | -5
SMILES | HSF-1 act | Calb FLC | HIF activator | HSF1 inhib | T cruzi repl
Cc1cc(N2CC(C(=O)Nc3nccs3)CC2=O)ccc1C(C)C (stereo not given) | -18 | 4 | 1 | 0 | -5
C=CCn1c(O)c(N=NC(=S)Nc2cccc(OC)c2)c2ccccc21 | 14 | 45 | 3 | 6 | 59*
CCOC(=O)C1(CCCc2ccccc2)CCN(C(=O)CCN2CCCCC2=O)CC1 | 48 | -6 | 0 | 2 | 11
Cc1ccc(N/C=C2/Sc3ccccc3NC2=O)cc1 | 38 | 18 | 1 | 26 | 59*
Cc1cc(C)c2cc(CN(CCN(C)C)C(=O)Nc3ccccc3Cl)c(=O)[nH]c2c1 | -60 | -5 | 1 | -50* | 30
COc1ccc(CCNC(=O)Cc2cccs2)cc1 | -67 | -15 | 0 | -55* | 2
O=C(c1ccccc1)N1CCN(c2ccc(N3CCOCC3)nn2)CC1 | -13 | -9 | -1 | -5 | -4
CC(C)c1ccc(NC(=O)COc2ccccn2)cc1 | 39 | -3 | 1 | 14 | 56*
CSc1ccccc1NC(=O)C1=CC(c2ccc(C)cc2)=NS(=O)(=O)N1C | -65 | -8 | 0 | -56* | -6
CN(C(=O)c1ccco1)c1nnc(C23CC4CC(CC(C4)C2)C3)s1 | 21 | 24 | 4 | 15 | 5
COC(=O)c1ccc(NC(=O)c2cn(-c3ccccc3)nc2-c2ccncc2)cc1 | -4 | -14 | 0 | -2 | 56*
Cc1cccc(NC(=O)c2ccccc2O)c1C | 124* | -9 | 2 | 68 | -3
COC(=O)c1ccc(/C=C(\C#N)c2ccccn2)cc1 | 86* | 15 | 3 | 43 | -4
Cc1ccc(O)c(NC(=O)c2cc(C)no2)c1 | 100* | 1 | -13 | 60 | -6
Cc1ccc(C(=O)NNc2cc(N3CCCC3)nc(N3CCCC3)n2)cc1 | -14 | -20 | -2 | -18 | 81*
COCc1c(C(C)C)nc(C(C)C)c(/C=C/[C@@H](O)C[C@@H](O)CC(=O)O)c1-c1ccc(F)cc1 | 13 | 112* | -3 | 12 | 65*
COc1cccc(NC(=O)c2ccnc(N3CCC(C(=O)NCc4ccccc4OC)CC3)c2)c1 | 111* | 3 | 3 | 66 | -19
O=C(Oc1c(Cl)cc(Cl)c2cccnc12)N1CCCCC1 | -43 | 20 | 0 | -24 | -12
Cc1ccc2nc(NC(=O)c3cccc(-c4cc5ccccc5oc4=O)c3)sc2c1 | -3 | 1 | 0 | -5 | 64*
Cc1ccc(NC(=O)NNC(=O)c2cc3ccccc3cc2O)cc1 | 6 | ? | 0 | -1 | -5
CCc1nnc(NC(=O)c2nc(S(=O)(=O)Cc3ccc(C)cc3)ncc2Cl)s1 | -63 | 0 | 1 | -60* | -1
Clc1ccc(OCc2nnc(-c3ccccc3Br)o2)c(Cl)c1 | 61* | -9 | 2 | 36 | 24
O=C(NCc1cccnc1)C(=O)N/N=C/c1ccc([N+](=O)[O-])cc1 | -1 | -9 | 0 | -7 | 1
NC1=NC(=O)/C(=C\C=C\c2ccccc2)S1 | 15 | 1 | 2 | 1 | -4
Cc1ccc(C(C(=O)NC2CCCCC2)N(Cc2ccco2)C(=O)Cn2cnc3ccccc32)cc1 (stereo not given) | 19 | -5 | 0 | 10 | 17
CCN1C(=S)SC(=O)C1=C1C=C(C)OC(C)=C1 | 9 | -7 | 1 | 0 | 21
Cc1ccc(NC(=O)CN(C)S(=O)(=O)c2cnc[nH]2)c(C)c1 | -24 | 34 | 0 | -5 | -5
